What was measured:
Assay in all cases: two-electrode voltage clamp, Xenopus oocytes
Type in all cases: cell-based
[1] = target: T1, LsRDLR (Laodelphax striatellus RDL GABA receptor) (Laodelphax striatellus, UniProt Q0ECT5, F128Y/Y91F)
T1 sequence (Q0ECT5 23-487 Y91F/F128Y): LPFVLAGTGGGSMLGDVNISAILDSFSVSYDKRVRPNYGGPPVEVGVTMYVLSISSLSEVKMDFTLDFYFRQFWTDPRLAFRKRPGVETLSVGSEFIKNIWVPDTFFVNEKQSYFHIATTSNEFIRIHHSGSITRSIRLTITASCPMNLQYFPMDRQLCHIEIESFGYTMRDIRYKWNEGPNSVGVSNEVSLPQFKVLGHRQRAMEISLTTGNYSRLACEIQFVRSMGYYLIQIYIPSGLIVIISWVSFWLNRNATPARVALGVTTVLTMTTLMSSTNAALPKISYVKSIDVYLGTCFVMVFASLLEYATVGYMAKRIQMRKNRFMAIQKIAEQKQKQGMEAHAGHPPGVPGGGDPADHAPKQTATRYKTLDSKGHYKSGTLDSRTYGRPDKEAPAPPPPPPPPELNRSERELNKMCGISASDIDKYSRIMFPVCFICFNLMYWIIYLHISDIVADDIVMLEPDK
Outline: (§1)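 WT or site-directed mutant LsRDL cRNA (5 ng) injected into defolliculated Xenopus oocytes, which were then held 48 hr at 16°C in SOS (pH 7.6). Clamped at −80 mV, perfused with SOS at 18–20°C. GABA applied for 3 sec at 30–60 sec intervals. EC50 from a four-parameter variable-slope logistic fit; ≥6 oocytes from ≥2 frogs; mean±S.D.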

[2] = target: T2, LsRDLR (Laodelphax striatellus RDL GABA receptor) (Laodelphax striatellus, UniProt Q0ECT5, F128Y/F95S/Y91F)
T2 sequence (Q0ECT5 23-487 Y91F/F95S/F128Y): T1 sequence (Q0ECT5 23-487 Y91F/F128Y)
Outline: as §1

[3] = target: T3, LsRDLR (Laodelphax striatellus RDL GABA receptor) (Laodelphax striatellus, UniProt Q0ECT5, Y91F)
T3 sequence (Q0ECT5 23-487 Y91F): T1 sequence (Q0ECT5 23-487 Y91F/F128Y)
Outline: as §1

[4] = target: T4, LsRDLR (Laodelphax striatellus RDL GABA receptor) (Laodelphax striatellus, UniProt Q0ECT5)
T4 sequence (Q0ECT5 23-487): T1 sequence (Q0ECT5 23-487 Y91F/F128Y)
Outline: as §1

[5] = target: T5, LsRDLR (Laodelphax striatellus RDL GABA receptor) (Laodelphax striatellus, UniProt Q0ECT5, F128Y)
T5 sequence (Q0ECT5 23-487 F128Y): T1 sequence (Q0ECT5 23-487 Y91F/F128Y)
Outline: as §1

[6] = target: T6, LsRDLR (Laodelphax striatellus RDL GABA receptor) (Laodelphax striatellus, UniProt Q0ECT5, F128Y/F95S)
T6 sequence (Q0ECT5 23-487 F95S/F128Y): T1 sequence (Q0ECT5 23-487 Y91F/F128Y)
Outline: as §1

[7] = target: T7, LsRDLR (Laodelphax striatellus RDL GABA receptor) (Laodelphax striatellus, UniProt Q0ECT5, F95S/Y91F)
T7 sequence (Q0ECT5 23-487 Y91F/F95S): T1 sequence (Q0ECT5 23-487 Y91F/F128Y)
Outline: as §1

[8] = target: T8, LsRDLR (Laodelphax striatellus RDL GABA receptor) (Laodelphax striatellus, UniProt Q0ECT5, F95S)
T8 sequence (Q0ECT5 23-487 F95S): T1 sequence (Q0ECT5 23-487 Y91F/F128Y)
Outline: as §1

[9] = target: T4, LsRDLR (Laodelphax striatellus RDL GABA receptor); conditions: read-out: % of control GABA response remaining at 30 μM gabazine

Compound | EC50 [1] | EC50 [2] | EC50 [3] | EC50 [4] | EC50 [5] | EC50 [6] | EC50 [7] | EC50 [8] | remaining activity at 30 µM [9]
NCCCC(=O)O [GABA] | 37.3 ± 11.8 µM | 15.4 ± 3.7 µM | 131 ± 45 µM | 6.83 ± 3.74 µM | 43.7 ± 10.2 µM | 25.6 ± 11.9 µM | 63.2 ± 23.8 µM | 4.08 ± 1.31 µM | –
COc1ccc(-c2ccc(=N)n(CCCC(=O)O)n2)cc1 [gabazine, 2-(3-carboxypropyl)-6-(4-methoxyphenyl)-2,3-dihydropyridazin-3-iminium bromide] | – | – | – | – | – | – | – | – | 77.8 ± 8%

From PMC9184248 (Journal of Pesticide Science, 2022)
